According to ChEMBL document CHEMBL4725345, “DFG-1 Residue Controls Inhibitor Binding Mode and Affinity, Providing a Basis for Rational Design of Kinase Inhibitor Selectivity” (J Med Chem, 2020):

How the values were obtained:
[1] = target: Tyrosine-protein kinase JAK1 (Homo sapiens) (UniProt P23458); assay: Binding affinity to JAK1 (unknown origin) assessed as change in melting temperature at 10 uM incubated for 10 mins using SYPRO orange dye by RT-PCR-based fluorescence assay
Method in brief: (§1)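 Recombinant kinase domain at 2 μM in 10 mM HEPES pH 7.5, 500 mM NaCl, mixed with 10 μM inhibitor for 10 min at room temperature; SYPRO orange added at 1:1000; temperature-dependent unfolding fluorescence read on a real-time PCR instrument; Tm shift derived by a previously described method.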

[2] = target: Bone morphogenetic protein receptor type-1B (Homo sapiens) (UniProt O00238); assay: Binding affinity to BMPR1B (unknown origin) assessed as change in melting temperature at 10 uM incubated for 10 mins using SYPRO orange dye by RT-PCR-based fluorescence assay; method in brief: as §1
[3] = target: Bone morphogenetic protein receptor type-2 (Homo sapiens) (UniProt Q13873); assay: Binding affinity to BMPR2 (unknown origin) assessed as change in melting temperature at 10 uM incubated for 10 mins using SYPRO orange dye by RT-PCR-based fluorescence assay; method in brief: as §1
[4] = target: Activin receptor type-1 (Homo sapiens) (UniProt Q04771); assay: Binding affinity to ACVR1 (unknown origin) assessed as change in melting temperature at 10 uM incubated for 10 mins using SYPRO orange dye by RT-PCR-based fluorescence assay; method in brief: as §1
[5] = target: Activin receptor type-2B (Homo sapiens) (UniProt Q13705); assay: Binding affinity to ACTR2B (unknown origin) assessed as change in melting temperature at 10 uM incubated for 10 mins using SYPRO orange dye by RT-PCR-based fluorescence assay; method in brief: as §1
[6] = target: AP2-associated protein kinase 1 (Homo sapiens) (UniProt Q2M2I8); assay: Binding affinity to AAK1 (unknown origin) assessed as change in melting temperature at 10 uM incubated for 10 mins using SYPRO orange dye by RT-PCR-based fluorescence assay; method in brief: as §1
[7] = target: Cyclin-G-associated kinase (Homo sapiens) (UniProt O14976); assay: Binding affinity to GAK (unknown origin) assessed as change in melting temperature at 10 uM incubated for 10 mins using SYPRO orange dye by RT-PCR-based fluorescence assay; method in brief: as §1
[8] = target: Serine/threonine-protein kinase pim-1 (Homo sapiens) (UniProt P11309); assay: Binding affinity to PIM1 (unknown origin) assessed as change in melting temperature at 10 uM incubated for 10 mins using SYPRO orange dye by RT-PCR-based fluorescence assay
[9] = target: Serine/threonine-protein kinase pim-3 (Homo sapiens) (UniProt Q86V86); assay: Binding affinity to PIM3 (unknown origin) assessed as change in melting temperature at 10 uM incubated for 10 mins using SYPRO orange dye by RT-PCR-based fluorescence assay; method in brief: as §1
[10] = target: Receptor-interacting serine/threonine-protein kinase 2 (Homo sapiens) (UniProt O43353); assay: Binding affinity to RIPK2 (unknown origin) assessed as change in melting temperature at 10 uM incubated for 10 mins using SYPRO orange dye by RT-PCR-based fluorescence assay; method in brief: as §1
[11] = target: T1, Dual specificity tyrosine-phosphorylation-regulated kinase 2 (Homo sapiens) (UniProt Q92630); assay: Binding affinity to DYRK2 (unknown origin) assessed as change in melting temperature at 10 uM incubated for 10 mins using SYPRO orange dye by RT-PCR-based fluorescence assay; method in brief: as §1
T1 sequence (whole entry): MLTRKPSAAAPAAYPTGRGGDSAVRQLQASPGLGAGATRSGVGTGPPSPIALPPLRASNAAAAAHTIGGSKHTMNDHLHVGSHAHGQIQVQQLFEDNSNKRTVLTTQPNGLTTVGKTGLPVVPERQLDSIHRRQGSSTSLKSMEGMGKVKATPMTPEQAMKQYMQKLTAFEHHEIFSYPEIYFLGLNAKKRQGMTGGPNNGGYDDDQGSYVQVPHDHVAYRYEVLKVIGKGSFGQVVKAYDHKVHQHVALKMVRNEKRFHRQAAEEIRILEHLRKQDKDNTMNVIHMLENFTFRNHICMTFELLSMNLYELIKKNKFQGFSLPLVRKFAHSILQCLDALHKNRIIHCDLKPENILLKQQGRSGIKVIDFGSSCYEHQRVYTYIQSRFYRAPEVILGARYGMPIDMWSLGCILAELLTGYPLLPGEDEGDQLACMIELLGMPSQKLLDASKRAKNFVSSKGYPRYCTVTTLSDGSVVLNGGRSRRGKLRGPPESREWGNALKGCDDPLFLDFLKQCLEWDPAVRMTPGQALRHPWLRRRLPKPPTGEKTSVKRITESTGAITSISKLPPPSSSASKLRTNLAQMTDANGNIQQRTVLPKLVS

[12] = target: Glycogen synthase kinase-3 beta (Homo sapiens) (UniProt P49841); assay: Binding affinity to GSK3B (unknown origin) assessed as change in melting temperature at 10 uM incubated for 10 mins using SYPRO orange dye by RT-PCR-based fluorescence assay; method in brief: as §1
[13] = target: Serine/threonine-protein kinase pim-2 (Homo sapiens) (UniProt Q9P1W9); assay: Binding affinity to PIM2 (unknown origin) assessed as change in melting temperature at 10 uM incubated for 10 mins using SYPRO orange dye by RT-PCR-based fluorescence assay; method in brief: as §1
[14] = target: Myosin light chain kinase family member 4 (Homo sapiens) (UniProt Q86YV6); assay: Binding affinity to SgK085 (unknown origin) assessed as change in melting temperature at 10 uM incubated for 10 mins using SYPRO orange dye by RT-PCR-based fluorescence assay; method in brief: as §1
Homo sapiens = organism: Homo sapiens; assay: Binding affinity to RSK4B (unknown origin) assessed as change in melting temperature at 10 uM incubated for 10 mins using SYPRO orange dye by RT-PCR-based fluorescence assay; method in brief: as §1
[15] = target: Casein kinase I isoform epsilon (Homo sapiens) (UniProt P49674); assay: Binding affinity to CSNK1E (unknown origin) assessed as change in melting temperature at 10 uM incubated for 10 mins using SYPRO orange dye by RT-PCR-based fluorescence assay; method in brief: as §1
[16] = target: Dual specificity protein kinase CLK4 (Homo sapiens, UniProt Q9HAZ1); settings: dose 10.0 µM, time 10.0 min
[17] = target: Dual specificity protein kinase CLK1 (Homo sapiens, UniProt P49759); settings: dose 10.0 µM, time 10.0 min
[18] = target: Dual specificity protein kinase CLK2 (Homo sapiens) (UniProt P49760); settings: dose 10.0 µM, time 10.0 min
[19] = target: Activin receptor type-2A (Homo sapiens) (UniProt P27037); assay: Binding affinity to ACTR2 (unknown origin) assessed as change in melting temperature at 10 uM incubated for 10 mins using SYPRO orange dye by RT-PCR-based fluorescence assay
[20] = target: Ribosomal protein S6 kinase alpha-1 (Homo sapiens) (UniProt Q15418); assay: Binding affinity to RSK1B (unknown origin) assessed as change in melting temperature at 10 uM incubated for 10 mins using SYPRO orange dye by RT-PCR-based fluorescence assay

CC(=O)c1cccc(-c2cnc3ccc(NCC4CC4)nn23)c1
ΔTm [1]: > 6 °C | ΔTm [2]: > 6 °C | ΔTm [3]: > 6 °C | ΔTm [4]: > 6 °C | ΔTm [5]: > 6 °C | ΔTm [6]: > 6 °C | ΔTm [7]: > 6 °C | ΔTm [8]: > 6 °C | ΔTm [9]: > 6 °C | ΔTm [10]: > 4 °C | ΔTm [11]: > 4 °C | ΔTm [12]: > 4 °C | ΔTm [13]: > 4 °C | ΔTm [14]: > 4 °C | ΔTm (Homo sapiens): > 4 °C | ΔTm [15]: > 4 °C | ΔTm [16]: > 6 °C | ΔTm [17]: > 4 °C | ΔTm [18]: > 4 °C | ΔTm [19]: > 6 °C | ΔTm [20]: > 4 °C
